CSN deneddyl inh – blocks human CSN-mediated cullin deneddylation | Q92905 | Purified CSN, SCF-Nedd8-OG deneddylation, fluorescence polarization | inhibition, % at 12.5 µM | actives 0.38% (n = 360,000) | AID 651999;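 active = pattern-corrected inhibition above about 35%, with an unprinted fluorescence ratio check between 0.5 and 1.5, limit read from the data, passing the limit was not always enough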;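 note: 0% = enzyme with substrate and 100% = substrate without enzyme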
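Material: purified human Csn5 enzyme expressed in HEK293T cells / Medium: Tris buffer pH 7.5, NaCl, DTT, Tween-20, trehalose, ovalbumin / Compound dosing: 12.5 µM single point / Schedule: 90 min incubation of compound, enzyme and substrate at room temperature / Signal: fluorescence polarization of the substrate / Control set: no-enzyme wells high, enzyme-with-substrate wells low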
Rin1 Abl inh – human Rin1-Abl interaction inhibition; TR-FRET Rin1/Abl binding, biochemical; P00519+Q13671; inhibition, % at 7.35 µM; actives 0.4% (n = 360,000); in the data active = inhibition above about 5%, passing the limit was not always enough
TPT1 inh – inhibitors of Candida albicans tRNA 2'-phosphotransferase TPT1 | recombinant caTPT1, FP RNA substrate dephosphorylation | inhibition, % at 5 µM | actives 0.81% (n = 300,000);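 active = inhibition above the mean of all tested compounds plus 3 SD, set per screening campaign, cut at about 24% in these data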;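 note: plate controls were DMSO alone for no effect and ferristatin control at 100 nM for full effect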
HNF4A DNA FP – change in binding of human HNF4 alpha to DNA; activity change, % at 10 µM; P41235; actives 0.3% (n = 360,000); HNF4a-FITC DNA binding, fluorescence polarization, 1 h; in the data active = activity change above about 30%, passing the limit was not always enough
Neddyl block – cullin neddylation inhibition; P61081+Q13564; TR-FRET cullin neddylation, biochemical; inhibition, % at 25 µM; actives 0.58% (n = 360,000); in the data active = inhibition above about 36%
Target sequence (P61081 whole entry, looked up): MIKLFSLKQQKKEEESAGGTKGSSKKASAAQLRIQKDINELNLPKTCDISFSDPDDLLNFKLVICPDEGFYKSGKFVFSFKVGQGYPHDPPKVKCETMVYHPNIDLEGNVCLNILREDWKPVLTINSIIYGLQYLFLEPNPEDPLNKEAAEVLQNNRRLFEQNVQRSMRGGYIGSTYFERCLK
Target sequence (Q13564 whole entry, looked up): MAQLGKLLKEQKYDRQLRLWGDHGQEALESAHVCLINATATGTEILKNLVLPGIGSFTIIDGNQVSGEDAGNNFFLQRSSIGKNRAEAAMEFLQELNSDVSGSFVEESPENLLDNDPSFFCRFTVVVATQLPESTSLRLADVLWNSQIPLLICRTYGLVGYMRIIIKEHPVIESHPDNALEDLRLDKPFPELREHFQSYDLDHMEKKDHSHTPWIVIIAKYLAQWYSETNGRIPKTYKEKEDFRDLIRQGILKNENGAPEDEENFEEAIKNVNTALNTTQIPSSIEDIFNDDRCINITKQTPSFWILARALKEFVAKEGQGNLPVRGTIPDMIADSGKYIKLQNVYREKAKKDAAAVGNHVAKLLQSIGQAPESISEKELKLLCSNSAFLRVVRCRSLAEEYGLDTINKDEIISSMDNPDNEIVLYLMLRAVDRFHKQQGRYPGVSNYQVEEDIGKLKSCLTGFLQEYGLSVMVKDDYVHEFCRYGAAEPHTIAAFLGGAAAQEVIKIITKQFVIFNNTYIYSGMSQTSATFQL
Rpn11 block – inhibitors of human proteasome Rpn11. actives 0.59% (n = 360,000). AID 588493. O00487. human 26S proteasome, Ub4-pepOG fluorescence polarization; 20S core pre-blocked with epoxomicin. inhibition, % at 20 µM;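 active = inhibition at 20 µM, scaled to each plate's controls, above about 33%, limit read from the data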
TPT1 inh confirm – confirmation of Candida albicans TPT1 inhibitors; inhibition, % at 5 µM; shares compounds with TPT1 inh; actives 74% (n = 2,400); recombinant caTPT1, fluorescence polarization, RNase T1 coupled;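 active = inhibition above the primary screen limit, the mean inhibition of all tested compounds plus 3 SD, cut at about 25% in these data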
RNase T1 inh – blocks Aspergillus oryzae RNase T1, a TPT1 counter-screen | RNase T1 cleavage, fluorescence polarization, 1536-well | inhibition, % at 5 µM | shares compounds with TPT1 inh | AID 2153 | actives 83% (n = 2,400);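 active = inhibition above the solvent-only control well mean plus 3 SD, limit set per screening run, cut at about 23% in these data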;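 note: plate controls were DMSO wells with enzyme for no effect and wells without RNase T1 for full effect; inhibitors block cleavage so intact labeled substrate keeps polarization high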
Rpn11 inh conf – confirmation of human proteasome Rpn11 inhibitors. shares compounds with Rpn11 block. purified human 26S proteasome, Ub4-pepOG fluorescence polarization; proteasome pretreated with epoxomicin. inhibition, % at 20 µM. actives 29% (n = 1,900). AID 602318
MMP-2 counter – blocks human MMP-2, flagging nonselective RPN11 hits. shares compounds with Rpn11 block. recombinant MMP-2, FRET peptide cleavage fluorescence. inhibition, % at 20 µM. actives 4% (n = 1,900);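 note: human MMP-2 activated beforehand with APMA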
Thrombin inh – blocks bovine thrombin, flagging nonselective RPN11 hits; inhibition, % at 20 µM; bovine thrombin cleavage of Ub4-pepOG, fluorescence polarization; actives 13% (n = 1,900); shares compounds with Rpn11 block;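 active = mean inhibition at least 40% at 20 µM, or signal 3 deviations below plate average, so some actives read negative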;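 note: plate controls were thrombin with DMSO for no effect and buffer wells lacking thrombin for full effect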
Active calls of the source: *; i = inactive; x = no result given. Sampled rows, rich in hits. Any-hit rate of the full collection: about 2.4%. Cut-off read from the data, not from the text of the source, unless noted: active = inhibition above about 40%; inactive = the rest.

SMILES	CSN deneddyl inh	Rin1 Abl inh	TPT1 inh	HNF4A DNA FP	Neddyl block	Rpn11 block	TPT1 inh confirm	RNase T1 inh	Rpn11 inh conf	MMP-2 counter	Thrombin inh
Cc1ccc(S(=O)(=O)N2CCOCC2)cc1C(=O)NC1CCCC1	0	-1	-1	4	6	-3	x	x	x	x	x
N#C/C(=C\c1ccc(O)c(O)c1)C(=O)N1CCc2ccccc21	14	1	36*	2	-26	65*	46*	51*	70*	15	15
CC(=O)c1cccc(-c2ccc3c(=O)[nH]c(Nc4ccccc4)cc3c2)c1	55*	-3	30*	12	-20	85*	59*	71*	39	-17	-8
Cn1c(/C(C#N)=C/c2ccc(O)cc2)nc2ccccc21	-1	-2	6	1	23	8	x	x	x	x	x
COc1cc(/C=C2\SC(c3ccc(C)cc3)=NC2=O)cc(OC)c1O	27	0	48*	32	25	47*	67*	79*	41*	21	10
COc1cc(/C=C2\SC(N)=NC2=O)cc(Cl)c1O	27	-5	43*	29	-135	114*	60*	71*	76*	-24	57*
O=c1[nH]c2ccccc2c2ccccc12	-1	-1	1	0	8	-6	x	x	x	x	x
CCN1C(=O)/C(=C/c2c(C)nn(C)c2C)SC1=S	10	-5	24*	10	-30	38*	34*	45*	33	-32	21
Cc1nn(CC(=O)c2ccc(Cl)s2)c(C)c1[N+](=O)[O-]	-4	-2	43*	15	-47	44*	40*	49*	19	6	17
CCCSc1nc(C)cc(=O)[nH]1	1	1	-2	3	1	-1	x	x	x	x	x
Cc1noc(C)c1C(=O)OCC(=O)c1c[nH]c2ccccc12	4	-4	4	5	14	7	x	x	x	x	x
CC1(c2nnc(-c3ccccc3)o2)CC(c2ccc(Cl)cc2)=NO1 (configuration not stated)	3	0	0	-3	-25	1	x	x	x	x	x
O=C(Cn1cc(C(=O)COc2ccccc2)c2ccccc21)NCc1ccco1	6	-2	34*	19	-3	38*	26*	38*	60*	21	39
Cc1ccc(NC(=O)CN2C(=O)N/C(=C/c3cc(C)n(-c4ccc(C(=O)O)cc4)c3C)C2=O)cc1	7	5	x	-6	5	1	x	x	x	x	x
Cc1cc2c(cc1S(=O)(=O)CCC(=O)N(C)Cc1ccccc1)OCC(=O)N2	0	-3	-1	-1	9	-4	x	x	x	x	x
C=CC[n+]1c(-c2ccc(OC)c(OC)c2)csc1NNC(=O)Nc1ccccc1	10	1	25*	1	1	52*	7	11	-3	48*	1
O=c1/c(=C\c2ccc(O)cc2)sc2n1C(c1ccccc1)C(c1ccccc1)=NN=2 (configuration not stated)	31	-3	62*	41*	18	81*	65*	76*	95*	11	86*
C/C(=N\Nc1ccc([N+](=O)[O-])cc1)c1cc2ccccc2o1	25	-4	111*	56*	-22	108*	111*	113*	60*	-47	35
COc1ccc(NC2=Nc3cccc4cccc2c34)cc1	19	-6	26*	15	-35	50*	37*	48*	24	-27	10
Cc1cc(OCC(=O)OCC(=O)N(C)C2CCS(=O)(=O)C2)ccc1Cl (configuration not stated)	-1	3	x	-2	2	-6	x	x	x	x	x
COc1ccc(/C=C2\SC(=S)N(CCCC(=O)Nc3cccc(C(=O)O)c3)C2=O)cc1OC	17	-3	36*	25	-30	54*	50*	66*	83*	-38	66*
O=[N+]([O-])c1ccc(/C=N/Nc2ccc3ccccc3c2)o1	23	-2	32*	10	-7	41*	39*	47*	25	9	13
Cc1ccc(C(=O)/C=C/c2ccc(-c3ccc(C)cc3)o2)cc1	3	-2	39*	6	2	43*	72*	79*	18	1	-13
COc1ccc(-c2nn(-c3ccccc3)cc2CNCc2cccnc2)c(F)c1	-1	0	-3	-2	6	-7	x	x	x	x	x
CN1CCN(S(=O)(=O)c2cc([N+](=O)[O-])ccc2N/N=C/c2ccc(Cl)cc2)CC1	-1	-4	1	2	13	2	x	x	x	x	x
SMILES	CSN deneddyl inh	Rin1 Abl inh	TPT1 inh	HNF4A DNA FP	Neddyl block	Rpn11 block	TPT1 inh confirm	RNase T1 inh	Rpn11 inh conf	MMP-2 counter	Thrombin inh
C=CCN(C(=O)c1csnn1)C(C(=O)NCc1ccc(F)cc1)c1ccccc1F (configuration not stated)	-3	2	1	-4	-11	4	x	x	x	x	x
CC(C)C[C@H]1CNC(=O)C(=O)N1CC1CCN(CCc2ccccc2)CC1	-3	0	x	-1	4	6	x	x	x	x	x
Cc1ccc(NC(=O)C(C)SCc2nc3sc4c(c3c(=O)[nH]2)CCCC4)nc1 (configuration not stated)	7	4	26*	14	30	55*	37*	45*	49*	-18	25
Cc1ccc(C(=O)CSc2cc(C)[nH]c(=O)n2)cc1	10	0	28*	17	-6	60*	39*	47*	49*	16	24
Cc1ccccc1N=Nc1ccc(O)c2ncccc12	-14	0	-3	0	-19	20	x	x	x	x	x
CCCCN1C(=O)/C(=C/C=C2\SCCN2C)SC1=S	71	-8	x	203	i	x	x	x	x	x	x
COc1ccc2c(c1)C1=NN(/C(C)=C/C(C)=O)C(c3ccc(F)cc3)C1CC2 (configuration not stated)	3	0	4	10	13	15	x	x	x	x	x
COc1cc(-c2coc3c(C(=O)NCc4cccc(Cl)c4)cccc23)ccc1O	6	-4	x	-1	19	-10	x	x	x	x	x
COc1ccc(/C=N/n2c(C)nc3c([nH]c4ccccc43)c2=O)cc1CN1CCCC(C)(C)C1	7	-1	-1	0	3	3	x	x	x	x	x

Screening results: PubChem BioAssay, several laboratories
